# Active and inactive are the calls of the source. No cut-off for these calls is given here.
# Key:
# [1] = tested on: LoVo; assay: Antiproliferative activity against human LoVo cells after 48 hrs by MTT assay; type: functional, cell-based
# [2] = tested on: HepG2; assay: Antiproliferative activity against human HepG2 cells after 48 hrs by MTT assay; type: functional, cell-based; conditions: HepG2, 48 h
# [3] = tested on: SMMC-7721; assay: Antiproliferative activity against human SMMC7721 cells after 48 hrs by MTT assay; type: functional, cell-based; conditions: SMMC-7721, 48 h
# [4] = tested on: HCT-116; assay: Antiproliferative activity against human HCT116 cells after 48 hrs by MTT assay; type: functional, cell-based; conditions: HCT-116, 48 h
# [5] = target: Histone deacetylase; assay: Inhibition of HDAC in human HeLa nuclear extract using Boc-Lys(acetyl)-AMC as substrate measured after 60 mins by fluorescence assay; type: protein assay
# [6] = tested on: Calf thymus DNA; assay: Binding affinity to calf thymus DNA assessed as maximum absorption wavelength by UV-Vis spectroscopic titration method; type: nucleic-acid assay; conditions: Bos taurus
# [7] = tested on: HepG2; assay: Induction of apoptosis in human HepG2 cells assessed as increase in cleaved caspase3 expression at 5 uM after 48 hrs by Western blot analysis; type: functional, cell-based
# Outline: (§1)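 Sub-confluent HepG2 cells incubated with or without compound (1.0–4.0 μM) or SAHA (5.0 μM) for 48 h. Lysates immunoblotted for Bax, Bcl-2, cleaved caspase-3 and PARP, with β-actin as internal control. Densitometric scanning gave levels relative to β-actin, as mean ± SD of three separate experiments.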
# [8] = tested on: HepG2; assay: Induction of apoptosis in human HepG2 cells assessed as increase in cleaved PARP expression at 5 uM after 48 hrs by Western blot analysis; type: functional, cell-based; outline: as §1
# [9] = Half life in rat liver microsomes at 5 uM in presence of NADPH by LC-MS analysis
# [10] = tested on: HepG2; assay: Induction of apoptosis in human HepG2 cells at 5 uM after 48 hrs by Annexin-V FITC/propidium iodide staining based flow cytometry relative to control; type: functional
# Outline: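 HepG2 cells treated for 48 h with vehicle, compound at 1.0, 2.0 or 4.0 μM, or SAHA at 5.0 μM. Cells stained with FITC-annexin V/PI and analysed by flow cytometry. Percentage of apoptotic cells reported as mean ± SD of three independent experiments; significance tested versus control.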
# [11] = tested on: Calf thymus DNA; assay: Binding affinity to calf thymus DNA assessed as decrease in maximum absorption wavelength by UV-Vis spectroscopic titration method; type: nucleic-acid assay; conditions: Bos taurus
IC50 [1],IC50 [2],IC50 [3],IC50 [4],IC50 [5],Compound,Activity [6],Activity [7],Activity [8],half-life at 5 µM [9],Activity [10],Activity [11]
> 12.5 µM,> 12.5 µM,> 12.5 µM,> 12.5 µM,1.75 µM,CCN(Cc1ccc(C(=O)NO)cc1)C(=O)c1cc2c([nH]c3ccccc32)c(C)n1,,,,,,
5.31 µM,3.64 µM,4.12 µM,2.96 µM,0.23 µM,CCCN(Cc1ccc(C(=O)NO)cc1)C(=O)c1cc2c([nH]c3ccccc32)c(-c2cccc(OC)c2)n1,,,,,,
> 12.5 µM,10.5 µM,> 12.5 µM,9.76 µM,0.96 µM,COc1ccc(-c2nc(C(=O)N(C)Cc3ccc(C(=O)NO)cc3)cc3c2[nH]c2ccccc23)cc1,,,,,,
,> 12.5 µM,> 12.5 µM,> 12.5 µM,4.78 µM,CCN(Cc1ccc(C(=O)NO)cc1)C(=O)c1cc2c(cn1)[nH]c1ccccc12,,,,,,
4.76 µM,3.37 µM,5.25 µM,3.02 µM,0.34 µM,CCCCN(Cc1ccc(C(=O)NO)cc1)C(=O)c1cc2c([nH]c3ccccc32)c(-c2ccc(OC)cc2)n1,,,,,,
,> 12.5 µM,> 12.5 µM,> 12.5 µM,2.69 µM,CCCCN(Cc1ccc(C(=O)NO)cc1)C(=O)c1cc2c(cn1)[nH]c1ccccc12,,,,,,
> 12.5 µM,9.83 µM,11.6 µM,10.5 µM,0.85 µM,CCCN(Cc1ccc(C(=O)NO)cc1)C(=O)c1cc2c([nH]c3ccccc32)c(C)n1,,,,,,
,> 12.5 µM,> 12.5 µM,> 12.5 µM,5.63 µM,CN(Cc1ccc(C(=O)NO)cc1)C(=O)c1cc2c(cn1)[nH]c1ccccc12,,,,,,
7.63 µM,5.16 µM,5.75 µM,4.32 µM,0.37 µM,CCCCN(Cc1ccc(C(=O)NO)cc1)C(=O)c1cc2c([nH]c3ccccc32)c(-c2cccc(OC)c2)n1,,,,,,
9.24 µM,8.34 µM,10.3 µM,6.07 µM,0.83 µM,CCN(Cc1ccc(C(=O)NO)cc1)C(=O)c1cc2c([nH]c3ccccc32)c(-c2ccc(OC)cc2)n1,,,,,,
,,,,,O=C(CCCCCCC(=O)Nc1ccccc1)NO [VORINOSTAT],,Active,Active,44 min,34.5%,inactive
,> 12.5 µM,> 12.5 µM,> 12.5 µM,2.82 µM,CCCN(Cc1ccc(C(=O)NO)cc1)C(=O)c1cc2c(cn1)[nH]c1ccccc12,,,,,,
> 12.5 µM,> 12.5 µM,> 12.5 µM,> 12.5 µM,3.06 µM,Cc1nc(C(=O)N(C)Cc2ccc(C(=O)NO)cc2)cc2c1[nH]c1ccccc12,,,,,,
> 12.5 µM,11.7 µM,> 12.5 µM,> 12.5 µM,0.93 µM,CCCCN(Cc1ccc(C(=O)NO)cc1)C(=O)c1cc2c([nH]c3ccccc32)c(C)n1,,,,,,

Compound,IC50 [1],IC50 [2],IC50 [3],IC50 [4],IC50 [5],Activity [6],Activity [7],Activity [8],half-life at 5 µM [9],Activity [10],Activity [11]
COc1ccc2c(c1)[nH]c1c(C)nccc12 [HARMINE],,,,,> 10 µM,320 nm,,,,,

# Source: ChEMBL document CHEMBL4261493, “Development of novel β-carboline-based hydroxamate derivatives as HDAC inhibitors with DNA damage and apoptosis inducing abilities” (Medchemcomm, 2017)
